In brackets after ≈: the same amount, converted by molar mass. Activity calls are given as the source filed them. The rule behind the calls is not given here.

A short description of data set [1]: Solubility of compound in simulated gastric fluid at pH 1.2 in absence of pepsin at 5 mg incubated at 25 degreeC for 6 hrs by UHPLC analysis. In kind it is ADME. The following applies: simulated gastric fluid without pepsin. An outline of the steps:
(§1)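 Solid compound (5 mg) was shaken in 1 mL water, PBS (pH 7.4, 50 mM) or pepsin-free SGF (pH 1.2) for 6 h at 25 °C. Suspensions were filtered (0.45 μm) and the filtrate quantified by UHPLC, reported in mg/L; triplicate, mean values.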

Data set [2] in a line: Solubility of compound in PBS at pH 7.4 at 5 mg incubated at 25 degreeC for 6 hrs by UHPLC analysis. It is filed as physicochemical. The gist of the method: as §1
The nature of data set [3]: Half life in PBS at pH 7.4 at 100 uM incubated at 37 degreeC up to 24 hrs by UPHLC analysis. In kind it is ADME. The gist of the method: (§2)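 A 10 mM DMSO stock was diluted to 100 μM in PBS (pH 7.4, 50 mM) or pepsin-free SGF (pH 1.2) and held at 37 ± 0.5 °C for 24 h. Timed aliquots were quantified by reverse-phase UHPLC-DAD against calibration curves (1.56–100 ppm), tracking the parent compound plus aminoacetate and corticosteroid metabolites. Pseudo-first-order t1/2 was calculated; n = 3.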

Data set [4] can be described thus: Induction of H2S release in PBS at pH 7.4 at 100 uM pretreated with L-Cys for 10 mins followed by compound addition and measured after 30 mins by free radical analyzer. It is filed as physicochemical. The following applies: buffer, pH 7.4, 0.5 h. The gist of the method:
(§3)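 An H2S-selective mini-electrode was equilibrated in PBS pH 7.4, and compound was added to 100 μM final (1 % DMSO). Amperometric current was recorded for 30 min, with or without L-cysteine 4 mM added 10 min before. Current was converted to H2S using NaHS calibration (1–10 µM, pH 4.0); mean ± SEM.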

In data set [5] the test system is RBL-2H3. Put plainly: Inhibition of mast cell degranulation in DNP-HSA antigen sensitized rat RBL-2H3 cells assessed as reduction in beta-hexoaminosidase release at 100 uM preincubated for 5 mins followed by DNP addition and measured after 1 hr by multiplate reader. In kind it is functional, cell-based. To be noted: time 65.0 min. The gist of the method:
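RBL-2H3 cells (72×10^3/well) were sensitized overnight with anti-DNP IgE 0.50 µg/ml, then moved to phenol-free DMEM with 1 mg/ml BSA. Cells were preincubated 5 min at 37 °C with 0.1 % DMSO, cromolyn 1 mM or compound 100 μM, then challenged with DNP-HSA 10 ng/ml. After 1 h, supernatant was incubated 1 h with 1.4 mM p-nitrophenyl-N-acetyl-β-D-glucosaminide (citrate pH 4.2), stopped with Trizma pH 9.4, and read at 405 nm.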

Data set [6] is described as follows: Half life in simulated gastric fluid at pH 1.2 in absence of pepsin at 100 uM incubated at 37 degreeC up to 24 hrs by UPHLC analysis. It is filed as ADME. The following applies: simulated gastric fluid without pepsin. The gist of the method:
as §2

In data set [7] the target is T1, Albumin (Bos taurus, UniProt P02769). Put plainly: Stability in 3% bovine serum albumin assessed as parent compound remaining at 200 uM incubated at 37 degreeC for 10 mins by UHPLC analysis. It is filed as ADME. The following applies: cattle, 3% bovine serum albumin solution, read-out: Stability. An outline of the steps:
(§4)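 A 10 mM DMSO stock was diluted to 200 μM in 3 % BSA in PBS and incubated at 37 ± 0.5 °C for up to 4 h. Timed samples were deproteinized with an equal volume of acetonitrile/0.1 % TFA, centrifuged, filtered and quantified by UHPLC. Results are given as pseudo-first-order t1/2 or % parent remaining at 10 min; n ≥ 3.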

Data set [8] concerns RBL-2H3. Put plainly: Cytotoxicity against rat RBL-2H3 cells assessed as reduction cell viability at 100 uM after 24 hrs by WST assay. To be noted: rbl-2h3, 24 h. In kind it is toxicity, cell-based. An outline of the steps: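 RBL-2H3 cells were grown in MEM with 10 % FBS, 10^4 cells/well, and attached for 24 h. They were then exposed 24 h to 100 μM compound (final) or 0.1 % DMSO. WST-1 (1:10) was added for 60 min at 37 °C and absorbance read at 450 nm. Viability is expressed as % of vehicle; mean ± SEM.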

A short description of data set [9]: Induction of H2S release in PBS at pH 7.4 at 100 uM measured after 30 mins by free radical analyzer. It is filed as physicochemical. The following applies: buffer, pH 7.4, 0.5 h. An outline of the steps:
as §3

Data set [10] in a line: Solubility of compound in water at 5 mg incubated at 25 degreeC for 6 hrs by UHPLC analysis. In kind it is physicochemical. An outline of the steps: as §1
Data set [11] concerns the target T1, Albumin. Put plainly: Half life in 3% bovine serum albumin at 200 uM incubated up to 4 hrs by UHPLC analysis. In kind it is ADME. To be noted: cattle, 3% bovine serum albumin solution. The gist of the method:
as §4

T1 sequence (P02769 whole entry): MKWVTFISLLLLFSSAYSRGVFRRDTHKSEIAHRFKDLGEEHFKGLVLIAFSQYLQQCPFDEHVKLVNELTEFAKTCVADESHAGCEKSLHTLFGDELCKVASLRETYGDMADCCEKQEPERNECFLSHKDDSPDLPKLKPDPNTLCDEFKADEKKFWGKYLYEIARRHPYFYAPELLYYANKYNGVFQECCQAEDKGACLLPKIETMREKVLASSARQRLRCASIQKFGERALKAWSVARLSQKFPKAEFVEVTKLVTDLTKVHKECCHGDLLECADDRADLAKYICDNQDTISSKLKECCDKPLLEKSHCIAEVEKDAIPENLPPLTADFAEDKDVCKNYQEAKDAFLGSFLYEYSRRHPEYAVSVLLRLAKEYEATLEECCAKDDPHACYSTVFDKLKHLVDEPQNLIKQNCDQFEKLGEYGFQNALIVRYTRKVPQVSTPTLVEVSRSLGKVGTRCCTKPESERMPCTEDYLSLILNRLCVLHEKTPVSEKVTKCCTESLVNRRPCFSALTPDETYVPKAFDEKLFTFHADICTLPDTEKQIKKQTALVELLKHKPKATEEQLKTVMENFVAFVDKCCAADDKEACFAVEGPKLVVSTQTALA

Consider `C[C@]12C=CC(=O)C=C1CC[C@@H]1[C@@H]2C(=O)C[C@@]2(C)[C@H]1CC[C@]2(O)C(=O)COC(=O)CN=C=S`, for which the figures for the solubility at 6 h in data set [1], in data set [2] and in [10] were 16.1 µg/mL (≈ 35.2 µM), 15.9 µg/mL (≈ 34.8 µM) and 5.26 µg/mL (≈ 11.5 µM), respectively. The half-life at 100 µM in data set [3] is 0.2 h; in data set [6], 18 h. Besides, the Activity in [4] is ~ 2 uM; in the data set with RBL-2H3 [8], “Non-Toxic”; in [9], ~ 2 uM. For the same compound, the inhibition result in the data set on RBL-2H3 [5] is “Active”. Besides, on Albumin [7], the remaining at 10 min, 200 µM is 19%.
`CCCCC(=O)O[C@]1(C(=O)COC(=O)CN=C=S)[C@@H](C)C[C@H]2[C@@H]3CCC4=CC(=O)C=C[C@]4(C)[C@@]3(F)[C@@H](O)C[C@@]21C`: the solubility at 6 h in [1] is 0.16 µg/mL (≈ 0.278 µM); in data set [2], 0.12 µg/mL (≈ 0.208 µM); in [10], < 0.1 µg/mL. At Albumin [11], this compound showed a half-life at 200 µM of 1 h. In addition, the half-life at 100 µM in data set [3] and in [6] was > 24 h each time. Besides, the Activity result in [4] is listed as “Active”; in the data set with RBL-2H3 [8] it was “Toxic”; in [9], “Active”.
As to `C[C@]12C=CC(=O)C=C1CC[C@@H]1[C@@H]2C(=O)C[C@@]2(C)[C@H]1CC[C@]2(O)C(=O)COC(=O)CN`, the inhibition result in the data set with RBL-2H3 [5] was “Active”.
Turning to `[Na+].[SH-]` [SODIUM HYDROSULFIDE], the Activity entry in [4] and in data set [9] was “<= 20 uM” in each case.
`CCCC1O[C@@H]2C[C@H]3[C@@H]4CCC5=CC(=O)C=C[C@]5(C)[C@H]4[C@@H](O)C[C@]3(C)[C@]2(C(=O)COC(=O)CN=C=S)O1` (stereo partly drawn): the solubility at 6 h in data set [1], in data set [2] and in data set [10] was < 0.1 µg/mL in each case. For the same compound, the half-life at 100 µM in data set [3] and in data set [6] was > 24 h each time. Also, the Activity in data set [4] is recorded as ~ 2 uM; in the data set with RBL-2H3 [8] it was “Non-Toxic”; in [9] it was ~ 2 uM. The inhibition entry in the data set with RBL-2H3 [5] was “Active”. Besides, the remaining at 10 min, 200 µM on Albumin [7] is 23%.
Take `C[C@@H]1C[C@H]2[C@@H]3CCC4=CC(=O)C=C[C@]4(C)[C@@]3(F)[C@@H](O)C[C@]2(C)[C@@]1(O)C(=O)COC(=O)CN=C=S`: the results for the solubility at 6 h in data set [1], in data set [2] and in [10] were < 0.1 µg/mL, < 0.1 µg/mL and 0.14 µg/mL (≈ 0.285 µM), respectively. The half-life at 100 µM in [3] was 0.7 h; in [6] it was 10 h. The Activity in data set [4] is listed as ~ 2 uM; in the data set on RBL-2H3 [8], “Non-Toxic”; in data set [9], ~ 2 uM. The inhibition entry with RBL-2H3 [5] is “Active”. For the same compound, the remaining at 10 min, 200 µM at Albumin [7] is 6%.
As for `C[C@@H]1C[C@H]2[C@@H]3CCC4=CC(=O)C=C[C@]4(C)[C@@]3(F)[C@@H](O)C[C@]2(C)[C@@]1(O)C(=O)COC(=O)CN`, the inhibition entry in the data set with RBL-2H3 [5] was “Active”.

These data come from ChEMBL document CHEMBL5579848, “Isothiocyanate-Corticosteroid Conjugates against asthma: Unity makes strength” (Eur J Med Chem, 2024).
